# Experimental data published in ChEMBL document CHEMBL3244080, “Structure-activity correlations for a series of antiallergy agents. Oxanilic, quinaldic, and benzopyran-2-carboxylic acids” (1978).
# Test system: Rattus norvegicus
# Assay: Antiallergic activity in iv dosed Sprague-Dawley rat assessed as inhibition of egg albumin-induced passive cutaneous anaphylaxis
# Assay type: functional
# Conditions: for ED50: Rattus norvegicus, Sprague-Dawley, iv
# Summary of the method: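 Rat passive cutaneous anaphylaxis; drug given iv as its tris(hydroxymethyl)aminomethane (THAM) salt solution at the moment of antigen challenge. Percent inhibition of the PCA reaction measured at three or more trial doses; ED50 = dose giving 50% inhibition of the anaphylactic reaction.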
SMILES,Activity_index,ED50 [µmol/kg]
Nc1ccc2nc(C(=O)O)cc(O)c2c1,9.9,48.3
COc1ccc2nc(C(=O)O)cc(O)c2c1,9.4,82.2
O=C(O)C(=O)Nc1ccccc1,8.3,245
N#Cc1ccc(NC(=O)C(=O)O)cc1,10.1,40.5
N#Cc1ccccc1NC(=O)C(=O)O,11.5,10.1
N#Cc1cccc(NC(=O)C(=O)O)c1,12.6,3.38
N#Cc1cc(NC(=O)C(=O)O)ccc1Cl,13.1,2.06
N#Cc1ccc(Cl)c(NC(=O)C(=O)O)c1,13.3,1.74
N#Cc1cc(C#N)cc(NC(=O)C(=O)O)c1,14,0.84
Nc1ccc2oc(C(=O)O)cc(=O)c2c1,10,43.5
O=C(O)c1cc(=O)c2cc([N+](=O)[O-])ccc2o1,11.9,6.48
O=C(O)c1cc(=O)c2c(OCC(O)COc3cccc4oc(C(=O)O)cc(=O)c34)cccc2o1 [CROMOLYN SODIUM],–,6.1
O=C(O)c1cc(=O)c2ccccc2[nH]1 [TRANSTORINE],10.1,42.4
O=C(O)c1cc(O)c2cccc(O)c2n1 [XANTHURENATE],9.1,114
